In the assay the test system is Mus musculus. Description: Antinociceptive activity was measured using the mouse acetylcholine-induced abdominal constriction test following subcutaneous administration of the compound. The settings on record: Abdomen, sc. Type of assay: functional. An outline of the steps: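 Male/female not stated; mice dosed subcutaneously, then challenged with acetylcholine to provoke abdominal constrictions. Inhibition of constrictions scored, and an ED50 (mg/kg, sc) derived for each compound.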
Molecule `Cc1cc2c(o1)CCN(C(=O)Cc1ccc(Cl)c(Cl)c1)C2CN1CCC(O)C1` (stereo unspecified) registered an ED50 of 12 µg/kg.
For `O=C(Cc1ccc(Cl)c(Cl)c1)N1CCc2occc2[C@H]1CN1CC[C@@H](O)C1` the value was 30 µg/kg; for `O=C(Cc1ccc(Cl)c(Cl)c1)N1CCc2occc2C1CN1CCCC1` (stereo unspecified), 30 µg/kg; for `O=C(Cc1ccc(Cl)c(Cl)c1)N1CCc2c(O)cccc2C1CN1CCCC1` (stereo unspecified), 3 µg/kg.
As to `O=C(Cc1ccc(Cl)c(Cl)c1)N1CCC2(CC1CN1CCCC1)OCCO2` (stereo unspecified), the ED50 worked out at 1 µg/kg.
For `O=C(Cc1ccc(Cl)c(Cl)c1)N1CCc2occc2C1CN1CC=CCC1` (stereo unspecified) the value was 4 µg/kg; for `O=C(Cc1ccc(Cl)c(Cl)c1)N1CCc2occc2C1CN1CCC(O)C1` (stereo unspecified), 2 µg/kg.
With `O=C(Cc1ccc(Cl)c(Cl)c1)N1CCc2c(O)cccc2C1CN1CCC(O)C1` (stereo unspecified), the ED50 is 84 µg/kg.
For `O=C(Cc1ccc(Cl)c(Cl)c1)N1CCc2occc2[C@@H]1CN1CC[C@H](O)C1` the value was 1.5 µg/kg.
For `O=C1CCN(CC2c3ccoc3CCN2C(=O)Cc2ccc(Cl)c(Cl)c2)C1` (stereo unspecified) the value was 19 µg/kg; for `O=C(Cc1ccc(Cl)c(Cl)c1)N1CCc2occc2C1CN1CC[C@H](O)C1` (single isomer, unassigned), 1 µg/kg.

Broadly, the ED50 is the dose at which the effect has come halfway, by size or by number of responders.
